What all share (assay type): functional, cell-based
The subject of assay [1] is MDA-MB-231. The experiment in a line: Cytotoxicity in human MDA-MB-231 cells assessed as reduction in cell viability incubated for 72 hrs by cell-titer-96 aqueous one solution cell proliferation assay. Conditions: MDA-MB-231, 72 h. In short, it runs like this:
(§1)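 Cells were seeded and cultured overnight at 37 °C in 5% CO2, then exposed to sample, paclitaxel (positive control) or DMSO vehicle for 72 h. Viability was read by CellTiter 96 AQueous One Solution (MTS) assay, and IC50 was calculated relative to the vehicle control.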

Assay [2] deals with MDA-MB-435. Nature of the assay: Cytotoxicity in human MDA-MB-435 cells assessed as reduction in cell viability incubated for 72 hrs by cell-titer-96 aqueous one solution cell proliferation assay. The following applies: MDA-MB-435, 72 h. Summed up: as §1
Assay [3] has as its system OVCAR-3. Nature of the assay: Cytotoxicity in human OVCAR3 cells assessed as reduction in cell viability incubated for 72 hrs by cell-titer-96 aqueous one solution cell proliferation assay. The following applies: OVCAR-3, 72 h. Summed up:
as §1

As for `C[C@@H]1CCCCC[C@H](CCCCO)c2c(O)cc(cc2O)[C@H](C)CCCCC[C@H](CCCCO)c2c(O)cc1cc2O`, the 50% inhibitory concentration (IC50) (usually the midpoint of a concentration-inhibition curve) was found to be 1000 nM in assay [1], 900 nM in assay [2] and 2000 nM in assay [3].

On to `C[C@H]1CCCC[C@H](CCCC(Cl)Cl)c2c(O)cc(cc2O)[C@H](OC(N)=O)[C@@H](C)CCCC[C@H](CCCC(Cl)Cl)c2c(O)cc(cc2O)[C@@H]1OC(N)=O`, for which the IC50 in assay [1] was found to be 1000 nM; in assay [2], 2400 nM; in assay [3], 4300 nM.

Regarding `CCCC[C@H]1CCCCC[C@@H](C)c2cc(O)c(c(O)c2)[C@@H](CCCCO)CCCCC[C@@H](C)c2cc(O)c1c(O)c2`, the IC50 in assay [1] was 1400 nM; in assay [2], 1600 nM; in assay [3] it was 1400 nM.

Take `CCCC[C@H]1CCCCC[C@@H](C)c2cc(O)c(c(O)c2)[C@@H](CCCC)CCCCC[C@@H](C)c2cc(O)c1c(O)c2`: the IC50 in assay [1] came to 6200 nM; in assay [2] it was 9800 nM; in assay [3] it was 5100 nM.

As to `C[C@H]1CCCC[C@H](CCCC(Cl)Cl)c2c(O)cc(cc2O)[C@H](OC(N)=O)[C@@H](C)CCCC[C@H](CCCC(Cl)Cl)c2c(O)cc(cc2O)[C@@H]1O`, the IC50 in assay [1] worked out at 1200 nM; in assay [2], 3200 nM; in assay [3] it was 4200 nM.

With `CCCC[C@H]1CCCC[C@H](C)[C@@H](OC(C)=O)c2cc(O)c(c(O)c2)[C@@H](CCCC)CCCC[C@H](C)[C@@H](OC(C)=O)c2cc(O)c1c(O)c2`, the IC50 in assay [1] is 13000 nM; in assay [2], 12000 nM; in assay [3], 10000 nM.

(Values after ChEMBL document CHEMBL4229323, “Merocyclophanes C and D from the Cultured Freshwater Cyanobacterium Nostoc sp. (UIC 10110)” (J Nat Prod, 2017).)
